From ChEMBL document CHEMBL4689842, “EUbOPEN Chemogenomics Library wave 1” (2021)

System: Fibroblast
Assay: Multiplex assay against human fibroblast
Type: toxicity, cell-based
In short: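 Four dyes were applied at seeding to live cells: Hoechst33342, BioTracker Green Microtubule Cytoskeleton Dye, MitoTracker Red and Annexin V Alexa Fluor 680. Imaging after compound addition used a CQ1 microscope at 37°C and 5% CO2. CellPathfinder machine-learning gating then sorted cells into Hoechst high-intensity objects or normal cells, normal cells into healthy, pyknosed or fragmented nuclei, and pyknosed cells into mitotic or apoptotic, with tubulin, mitochondrial-mass and membrane-permeability phenotypes given as per cents of healthy-nucleus cells.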

[1] = 12 h, 1 µM, compound concentration 1 uM, replicate 1
[2] = 12 h, 1 µM, compound concentration 1 uM, replicate 2
[3] = 12 h, 10 µM, compound concentration 10 uM, replicate 1
[4] = 12 h, 10 µM, compound concentration 10 uM, replicate 2
[5] = 24 h, 1 µM, compound concentration 1 uM, replicate 1
[6] = 24 h, 1 µM, compound concentration 1 uM, replicate 2
[7] = 24 h, 10 µM, compound concentration 10 uM, replicate 1
[8] = 24 h, 10 µM, compound concentration 10 uM, replicate 2
[9] = 48 h, 1 µM, compound concentration 1 uM, replicate 1
[10] = 48 h, 1 µM, compound concentration 1 uM, replicate 2
[11] = 48 h, 10 µM, compound concentration 10 uM, replicate 1
[12] = 48 h, 10 µM, compound concentration 10 uM, replicate 2

SMILES: C=CC(=O)Nc1cccc(Sc2nc(Nc3ccc(N4CCN(C)CC4)cc3)ncc2Cl)c1
- Population Apoptotic (%) [1]: 35%
- Population Fragmented Nuclei (%) [1]: 28%
- Population Healthy Nuclei (%) [1]: 17%
- Population Hoechst High Intensity Objects (%) [1]: 13%
- Population Membrane Permeable-Phenotype (%) [1]: 5%
- Population Mitochondria Different-Phenotype (%) [1]: 50%
- Population Mitotic Cells (%) [1]: 65%
- Population Normal (%) [1]: 86%
- Population Pyknosed Nuclei (%) [1]: 53%
- Population Tubulin-Different-Phenotype (%) [1]: 50%
- Total Cell Count [1]: 130
- Population Apoptotic (%) [2]: 69%
- Population Fragmented Nuclei (%) [2]: 48%
- Population Healthy Nuclei (%) [2]: 6%
- Population Hoechst High Intensity Objects (%) [2]: 20%
- Population Membrane Permeable-Phenotype (%) [2]: 0%
- Population Mitochondria Different-Phenotype (%) [2]: 33%
- Population Mitotic Cells (%) [2]: 30%
- Population Normal (%) [2]: 79%
- Population Pyknosed Nuclei (%) [2]: 46%
- Population Tubulin-Different-Phenotype (%) [2]: 66%
- Total Cell Count [2]: 63
- Population Apoptotic (%) [3]: 79%
- Population Fragmented Nuclei (%) [3]: 34%
- Population Healthy Nuclei (%) [3]: 49%
- Population Hoechst High Intensity Objects (%) [3]: 15%
- Population Membrane Permeable-Phenotype (%) [3]: 6%
- Population Mitochondria Different-Phenotype (%) [3]: 5%
- Population Mitotic Cells (%) [3]: 20%
- Population Normal (%) [3]: 84%
- Population Pyknosed Nuclei (%) [3]: 15%
- Population Tubulin-Different-Phenotype (%) [3]: 9%
- Total Cell Count [3]: 290
- Population Apoptotic (%) [4]: 100%
- Population Fragmented Nuclei (%) [4]: 62%
- Population Healthy Nuclei (%) [4]: 36%
- Population Hoechst High Intensity Objects (%) [4]: 33%
- Population Membrane Permeable-Phenotype (%) [4]: 7%
- Population Mitochondria Different-Phenotype (%) [4]: 7%
- Population Mitotic Cells (%) [4]: 0%
- Population Normal (%) [4]: 66%
- Population Pyknosed Nuclei (%) [4]: 1%
- Population Tubulin-Different-Phenotype (%) [4]: 25%
- Total Cell Count [4]: 116
- Population Apoptotic (%) [5]: 74%
- Population Fragmented Nuclei (%) [5]: 53%
- Population Healthy Nuclei (%) [5]: 6%
- Population Hoechst High Intensity Objects (%) [5]: 7%
- Population Mitochondria Different-Phenotype (%) [5]: 57%
- Population Mitotic Cells (%) [5]: 25%
- Population Normal (%) [5]: 92%
- Population Pyknosed Nuclei (%) [5]: 40%
- Population Tubulin-Different-Phenotype (%) [5]: 71%
- Total Cell Count [5]: 126
- Population Apoptotic (%) [6]: 90%
- Population Fragmented Nuclei (%) [6]: 70%
- Population Healthy Nuclei (%) [6]: 5%
- Population Hoechst High Intensity Objects (%) [6]: 23%
- Population Membrane Permeable-Phenotype (%) [6]: 0%
- Population Mitochondria Different-Phenotype (%) [6]: 0%
- Population Mitotic Cells (%) [6]: 10%
- Population Normal (%) [6]: 76%
- Population Pyknosed Nuclei (%) [6]: 25%
- Population Tubulin-Different-Phenotype (%) [6]: 50%
- Total Cell Count [6]: 52
- Population Apoptotic (%) [7]: 80%
- Population Fragmented Nuclei (%) [7]: 34%
- Population Healthy Nuclei (%) [7]: 50%
- Population Hoechst High Intensity Objects (%) [7]: 17%
- Population Membrane Permeable-Phenotype (%) [7]: 5%
- Population Mitochondria Different-Phenotype (%) [7]: 5%
- Population Mitotic Cells (%) [7]: 20%
- Population Normal (%) [7]: 82%
- Population Pyknosed Nuclei (%) [7]: 14%
- Population Tubulin-Different-Phenotype (%) [7]: 11%
- Total Cell Count [7]: 285
- Population Apoptotic (%) [8]: 0%
- Population Fragmented Nuclei (%) [8]: 65%
- Population Healthy Nuclei (%) [8]: 34%
- Population Hoechst High Intensity Objects (%) [8]: 34%
- Population Membrane Permeable-Phenotype (%) [8]: 20%
- Population Mitochondria Different-Phenotype (%) [8]: 4%
- Population Mitotic Cells (%) [8]: 0%
- Population Normal (%) [8]: 65%
- Population Pyknosed Nuclei (%) [8]: 0%
- Population Tubulin-Different-Phenotype (%) [8]: 16%
- Total Cell Count [8]: 111

SMILES: O=C(c1cc2c(cc1F)OC(c1ccc(F)cc1)(c1ccc(Cl)cc1Cl)O2)N1CCOCC1 (stereo unspecified)
- Population Apoptotic (%) [1]: 51%
- Population Fragmented Nuclei (%) [1]: 18%
- Population Healthy Nuclei (%) [1]: 47%
- Population Hoechst High Intensity Objects (%) [1]: 13%
- Population Membrane Permeable-Phenotype (%) [1]: 19%
- Population Mitochondria Different-Phenotype (%) [1]: 6%
- Population Mitotic Cells (%) [1]: 48%
- Population Normal (%) [1]: 86%
- Population Pyknosed Nuclei (%) [1]: 34%
- Population Tubulin-Different-Phenotype (%) [1]: 56%
- Total Cell Count [1]: 112
- Population Apoptotic (%) [2]: 50%
- Population Healthy Nuclei (%) [2]: 68%
- Population Hoechst High Intensity Objects (%) [2]: 7%
- Population Membrane Permeable-Phenotype (%) [2]: 9%
- Population Mitochondria Different-Phenotype (%) [2]: 12%
- Population Mitotic Cells (%) [2]: 50%
- Population Normal (%) [2]: 92%
- Population Pyknosed Nuclei (%) [2]: 12%
- Population Tubulin-Different-Phenotype (%) [2]: 15%
- Total Cell Count [2]: 78
- Population Apoptotic (%) [3]: 71%
- Population Fragmented Nuclei (%) [3]: 31%
- Population Healthy Nuclei (%) [3]: 29%
- Population Hoechst High Intensity Objects (%) [3]: 12%
- Population Membrane Permeable-Phenotype (%) [3]: 4%
- Population Mitochondria Different-Phenotype (%) [3]: 43%
- Population Mitotic Cells (%) [3]: 28%
- Population Normal (%) [3]: 87%
- Population Pyknosed Nuclei (%) [3]: 38%
- Population Tubulin-Different-Phenotype (%) [3]: 17%
- Total Cell Count [3]: 176
- Population Fragmented Nuclei (%) [4]: 10%
- Population Healthy Nuclei (%) [4]: 78%
- Population Hoechst High Intensity Objects (%) [4]: 4%
- Population Membrane Permeable-Phenotype (%) [4]: 47%
- Population Mitochondria Different-Phenotype (%) [4]: 96%
- Population Normal (%) [4]: 95%
- Population Pyknosed Nuclei (%) [4]: 10%
- Population Tubulin-Different-Phenotype (%) [4]: 100%
- Total Cell Count [4]: 52
- Population Apoptotic (%) [5]: 26%
- Population Fragmented Nuclei (%) [5]: 17%
- Population Healthy Nuclei (%) [5]: 61%
- Population Hoechst High Intensity Objects (%) [5]: 18%
- Population Membrane Permeable-Phenotype (%) [5]: 18%
- Population Mitochondria Different-Phenotype (%) [5]: 12%
- Population Mitotic Cells (%) [5]: 73%
- Population Normal (%) [5]: 81%
- Population Pyknosed Nuclei (%) [5]: 21%
- Population Tubulin-Different-Phenotype (%) [5]: 50%
- Total Cell Count [5]: 108
- Population Apoptotic (%) [6]: 33%
- Population Fragmented Nuclei (%) [6]: 5%
- Population Healthy Nuclei (%) [6]: 88%
- Population Hoechst High Intensity Objects (%) [6]: 10%
- Population Membrane Permeable-Phenotype (%) [6]: 10%
- Population Mitochondria Different-Phenotype (%) [6]: 15%
- Population Mitotic Cells (%) [6]: 66%
- Population Normal (%) [6]: 89%
- Population Pyknosed Nuclei (%) [6]: 5%
- Population Tubulin-Different-Phenotype (%) [6]: 21%
- Total Cell Count [6]: 85
- Population Apoptotic (%) [7]: 67%
- Population Fragmented Nuclei (%) [7]: 32%
- Population Healthy Nuclei (%) [7]: 32%
- Population Hoechst High Intensity Objects (%) [7]: 12%
- Population Membrane Permeable-Phenotype (%) [7]: 2%
- Population Mitochondria Different-Phenotype (%) [7]: 81%
- Population Mitotic Cells (%) [7]: 32%
- Population Normal (%) [7]: 87%
- Population Pyknosed Nuclei (%) [7]: 35%
- Population Tubulin-Different-Phenotype (%) [7]: 16%
- Total Cell Count [7]: 169
- Population Apoptotic (%) [8]: 66%
- Population Fragmented Nuclei (%) [8]: 8%
- Population Healthy Nuclei (%) [8]: 62%
- Population Hoechst High Intensity Objects (%) [8]: 6%
- Population Membrane Permeable-Phenotype (%) [8]: 64%
- Population Mitochondria Different-Phenotype (%) [8]: 100%
- Population Mitotic Cells (%) [8]: 33%
- Population Normal (%) [8]: 93%
- Population Pyknosed Nuclei (%) [8]: 29%
- Population Tubulin-Different-Phenotype (%) [8]: 100%
- Total Cell Count [8]: 58
- Population Apoptotic (%) [9]: 42%
- Population Fragmented Nuclei (%) [9]: 31%
- Population Healthy Nuclei (%) [9]: 50%
- Population Hoechst High Intensity Objects (%) [9]: 11%
- Population Membrane Permeable-Phenotype (%) [9]: 15%
- Population Mitochondria Different-Phenotype (%) [9]: 11%
- Population Mitotic Cells (%) [9]: 57%
- Population Normal (%) [9]: 88%
- Population Pyknosed Nuclei (%) [9]: 18%
- Population Tubulin-Different-Phenotype (%) [9]: 43%
- Total Cell Count [9]: 119
- Population Apoptotic (%) [10]: 33%
- Population Fragmented Nuclei (%) [10]: 18%
- Population Healthy Nuclei (%) [10]: 73%
- Population Hoechst High Intensity Objects (%) [10]: 12%
- Population Membrane Permeable-Phenotype (%) [10]: 8%
- Population Mitochondria Different-Phenotype (%) [10]: 5%
- Population Mitotic Cells (%) [10]: 66%
- Population Normal (%) [10]: 87%
- Population Pyknosed Nuclei (%) [10]: 7%
- Population Tubulin-Different-Phenotype (%) [10]: 37%
- Total Cell Count [10]: 90
- Population Apoptotic (%) [11]: 80%
- Population Fragmented Nuclei (%) [11]: 33%
- Population Healthy Nuclei (%) [11]: 42%
- Population Hoechst High Intensity Objects (%) [11]: 14%
- Population Membrane Permeable-Phenotype (%) [11]: 1%
- Population Mitochondria Different-Phenotype (%) [11]: 70%
- Population Mitotic Cells (%) [11]: 20%
- Population Normal (%) [11]: 85%
- Population Pyknosed Nuclei (%) [11]: 24%
- Population Tubulin-Different-Phenotype (%) [11]: 6%
- Total Cell Count [11]: 167
- Population Apoptotic (%) [12]: 81%
- Population Fragmented Nuclei (%) [12]: 34%
- Population Healthy Nuclei (%) [12]: 56%
- Population Hoechst High Intensity Objects (%) [12]: 12%
- Population Membrane Permeable-Phenotype (%) [12]: 0%
- Population Mitochondria Different-Phenotype (%) [12]: 90%
- Population Mitotic Cells (%) [12]: 18%
- Population Normal (%) [12]: 87%
- Population Pyknosed Nuclei (%) [12]: 9%
- Population Tubulin-Different-Phenotype (%) [12]: 3%
- Total Cell Count [12]: 133
